ChEMBL document CHEMBL4007470, “Discovery of a 2'-fluoro-2'-C-methyl C-nucleotide HCV polymerase inhibitor and a phosphoramidate prodrug with favorable properties” (Bioorg Med Chem Lett, 2017)

Columns and labels:
[1] = Half life in hamster intestinal S9 fractions at 2 uM by LC-MS/MS analysis; format: ADME, Intestine; conditions: cricetinae
[2] = Half life in hamster plasma at 2 uM by LC-MS/MS analysis; format: ADME, cell-free; conditions: cricetinae
How it was run: (§1)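 Compound at 2 μM incubated in plasma at 37 °C for up to 4 h. Aliquots quenched with 9 volumes of acetonitrile containing internal standard, then centrifuged. Supernatant analysed by LC-MS/MS.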

Rhesus monkey = experiment: Toxicity in monkey at 30 mg/kg/day for 28 days; format: organism-based, Macaca mulatta; conditions: in vivo, 672 h
Hepatitis C virus [3] = experiment: Antiviral activity against HCV genotype 1b infected in human HuH7 cells by luciferase reporter gene assay; format: functional, cell-based, Hepacivirus hominis
How it was run: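 Luciferase-reporter genotype 1b subgenomic replicon in Huh-7 cells; EC50 is concentration giving 50% inhibition. Values are averages of at least three repeats.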

Rattus norvegicus [4] = organism: Rattus norvegicus; experiment: Toxicity in rat assessed as vacuolization in brain treated for 28 days by histopathology; conditions: in vivo, 672 h
[5] = Permeability of the compound from basolateral to apical side in human Caco2 cells at 10 uM; format: ADME, cell-based, Caco-2; conditions: caco-2, 10 µM, 10 µM
How it was run: (§2)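 Caco-2 permeability at 10 μM compound, measured in apical-to-basolateral and basolateral-to-apical directions.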

Hepatitis C virus [6] = experiment: Antiviral activity against HCV genotype 4a infected in human HuH7 cells by luciferase reporter gene assay; format: functional, cell-based, Hepacivirus hominis
Hepatitis C virus [7] = experiment: Antiviral activity against HCV genotype 1a infected in human HuH7 cells by luciferase reporter gene assay; format: functional, cell-based, Hepacivirus hominis, subtype 1a
Liver = experiment: (§3) Hepatic extraction in human liver S9 fractions at 2 uM by LC-MS/MS analysis; format: ADME; conditions: s9, 2 µM, 2 µM
How it was run: (§4)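 Compound at 2 μM incubated with S9 fractions at 37 °C for 90 min with NADPH and UDPGA. Quenched with aqueous acetonitrile/methanol containing internal standard and analysed by LC-MS/MS. Half-life from an exponential fit assuming first-order kinetics. Hepatic extraction predicted from half-life using the well-stirred model.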

[8] = Permeability of the compound from apical to basolateral side in human Caco2 cells at 10 uM; format: ADME, cell-based, Caco-2; conditions: caco-2, 10 µM, 10 µM; how it was run: as §2
[9] = Hepatic extraction in hamster liver S9 fractions at 2 uM by LC-MS/MS analysis; format: ADME; conditions: cricetinae; how it was run: as §4
Plasma = experiment: (§5) Half life in human plasma at 2 uM by LC-MS/MS analysis; format: ADME, cell-free; conditions: 2 µM; how it was run: as §1
Rattus norvegicus [10] = experiment: Toxicity in rat at 1000 mg/kg/day for 28 days; format: organism-based; conditions: in vivo, 672 h
[11] = Prodrug activation in human HuH7 cells infected with HCV genotype 1b assessed as ((2R,3R,4R,5R)-5-(4-aminoimidazo[1,2-f][1,2,4]triazin-7-yl)-5-cyano-4-fluoro-3-hydroxy-4-methyltetrahydrofuran-2-yl)methyl tetrahydrogen triphosphate level per million cells at 10 uM after 24 hrs by LC-MS/MS analysis; format: cell-based; conditions: huh-7, 24 h
How it was run: (§6)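 HCV genotype 1b replicon Huh-7 cells (DMEM with glutaMAX, 10% heat-inactivated FBS, penicillin-streptomycin, G418) grown to confluency (0.88×10^6 cells/well), exposed continuously to prodrug at 10 μM for up to 24 h; washed in ice-cold saline, extracted into 70% methanol overnight, dried, resuspended in 1 mM ammonium phosphate pH 8.5; triphosphate quantified by LC-MS/MS; LLOQ 0.137 pmol/million cells; duplicate wells, single experiment.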

Huh-7 = experiment: Cytotoxicity against human HuH7 cells; format: cell-based
[12] = Prodrug activation in human HuH7 cells infected with HCV genotype 1b assessed as ((2R,3R,4R,5R)-5-(4-aminoimidazo[1,2-f][1,2,4]triazin-7-yl)-5-cyano-4-fluoro-3-hydroxy-4-methyltetrahydrofuran-2-yl)methyl tetrahydrogen triphosphate level per million cells at 10 uM after 6 hrs by LC-MS/MS analysis; format: cell-based; conditions: huh-7, 6 h; how it was run: as §6
[13] = Prodrug activation in human HuH7 cells infected with HCV genotype 1b assessed as ((2R,3R,4R,5R)-5-(4-aminoimidazo[1,2-f][1,2,4]triazin-7-yl)-5-cyano-4-fluoro-3-hydroxy-4-methyltetrahydrofuran-2-yl)methyl tetrahydrogen triphosphate level per million cells at 10 uM after 2 hrs by LC-MS/MS analysis; format: cell-based; conditions: huh-7, 2 h; how it was run: as §6
[14] = Prodrug activation in human HuH7 cells infected with HCV genotype 1b assessed as ((2R,3R,4R,5S)-5-(4-aminopyrrolo[1,2-f][1,2,4]triazin-7-yl)-3,4-dihydroxy-4-methyltetrahydrofuran-2-yl)methyl tetrahydrogen triphosphate formation per million cells at 10 uM after 24 hrs by LC-MS/MS analysis; format: cell-based; conditions: huh-7, 24 h
How it was run: (§7)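 Huh-7 replicon cells grown in DMEM with 10% heat-inactivated FBS, penicillin-streptomycin and G418, plated to confluency (0.88×10^6 cells/well). Prodrug at 10 μM given as continuous incubation, sampled at 2, 6 and 24 h. Cells washed with ice-cold saline and extracted into 70% methanol overnight. Triphosphate quantified by LC-MS/MS (LLOQ 0.137 pmol/million cells). Duplicate wells, single experiment.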

[15] = Prodrug activation in human HuH7 cells infected with HCV genotype 1b assessed as ((2R,3R,4R,5S)-5-(4-aminopyrrolo[1,2-f][1,2,4]triazin-7-yl)-3,4-dihydroxy-4-methyltetrahydrofuran-2-yl)methyl tetrahydrogen triphosphate formation per million cells at 10 uM after 2 hrs by LC-MS/MS analysis; format: cell-based; conditions: huh-7, 2 h; how it was run: as §7
[16] = Prodrug activation in human HuH7 cells infected with HCV genotype 1b assessed as((2R,3R,4R,5S)-5-(4-aminopyrrolo[1,2-f][1,2,4]triazin-7-yl)-3,4-dihydroxy-4-methyltetrahydrofuran-2-yl)methyl tetrahydrogen triphosphate formation per million cells at 10 uM after 6 hrs by LC-MS/MS analysis; format: cell-based; conditions: huh-7, 6 h; how it was run: as §7
[17] = Prodrug activation in human HuH7 cells infected with HCV genotype 1b assessed as ((2R,3R,4R,5S)-5-(4-aminoimidazo[1,2-f][1,2,4]triazin-7-yl)-4-fluoro-3-hydroxy-4-methyltetrahydrofuran-2-yl)methyl tetrahydrogen triphosphate level per million cells at 10 uM after 6 hrs by LC-MS/MS analysis; format: cell-based; conditions: huh-7, 6 h; how it was run: as §6
[18] = Prodrug activation in human HuH7 cells infected with HCV genotype 1b assessed as ((2R,3R,4R,5S)-5-(4-aminoimidazo[1,2-f][1,2,4]triazin-7-yl)-4-fluoro-3-hydroxy-4-methyltetrahydrofuran-2-yl)methyl tetrahydrogen triphosphate level per million cells at 10 uM after 2 hrs by LC-MS/MS analysis; format: cell-based; conditions: huh-7, 2 h; how it was run: as §6
[19] = as §3; format: ADME; conditions: liver S9 fractions, read-out: ERH; how it was run: as §4
[20] = Prodrug activation in human HuH7 cells infected with HCV genotype 1b assessed as ((2R,3R,4R,5S)-5-(4-aminoimidazo[1,2-f][1,2,4]triazin-7-yl)-4-fluoro-3-hydroxy-4-methyltetrahydrofuran-2-yl)methyl tetrahydrogen triphosphate level per million cells at 10 uM after 24 hrs by LC-MS/MS analysis; format: cell-based; conditions: huh-7, 24 h; how it was run: as §6
[21] = as §5; format: ADME, cell-free; how it was run: as §1
[22] = Half life in human intestinal S9 fractions at 2 uM by LC-MS/MS analysis; format: ADME, Intestine; how it was run: as §4
[23] = Inhibition of HCV genotype 1b wild-type NS5B RNA dependent RNA polymerase; parameters: species or system Hepatitis C virus subtype 1b
[24] = Activity at human mitochondrial RNA polymerase assessed as incorporation rate relative to ATP; format: ADME
[25] = system: RNA-directed RNA polymerase (Hepacivirus hominis), O39930 [UNDEFINED MUTATION]; experiment: Inhibition of HCV genotype 1b wild-type NS5B RNA dependent RNA polymerase S282T mutant relative to control; conditions: Hepatitis C virus subtype 1b
[26] = Inhibition of human RNA polymerase-2
[27] = Inhibition of human DNA polymerase-alpha
[28] = Inhibition of human DNA polymerase-gamma
DNA polymerase beta = DNA polymerase beta (Homo sapiens, UniProt P06746); experiment: Inhibition of human DNA polymerase-beta
[29] = Hepatitis C virus, genotype 1b, Huh-7

Q: For CC(C)OC(=O)C1(NP(=O)(OC[C@H]2O[C@@H](c3cnc4c(N)ncnn34)[C@](C)(F)[C@@H]2O)Oc2ccccc2)CCC1 (stereo in doubt; 53), which t1/2 ([1]; s9, 2 µM, 2 µM) is on record?
A: The t1/2 was 1.65 h.

Q: What about the t1/2 ([2]; 2 µM) of the same compound?
A: The t1/2 was 3.63 h.

Q: What about the Activity (Rhesus monkey) of the same compound?
A: The Activity was “Non-Toxic”.

Q: And the EC50 (Hepatitis C virus [3])?
A: Its EC50 is 3000 nM.

Q: And the Activity (Rattus norvegicus [4])?
A: The Activity was “Dose-dependent effect”.

Q: What about the permeability [5] of the same compound?
A: The permeability was 9.3 ×10⁻⁶ cm/s.

Q: And the EC50 (Hepatitis C virus [6])?
A: The EC50 was 440 nM.

Q: And the EC50 (Hepatitis C virus [7])?
A: Its EC50 is 800 nM.

Q: What about the ERH (Liver) of the same compound?
A: Its ERH is 76%.

Q: What about the permeability [8] of the same compound?
A: Its permeability is 1.7 ×10⁻⁶ cm/s.

Q: What about the ERH ([9]; s9, 2 µM, 2 µM) of the same compound?
A: The ERH was 90%.

Q: And the t1/2 (Plasma)?
A: Its t1/2 is 9.1 h.

Q: And the Activity (Rattus norvegicus [10])?
A: The Activity was “Non-Toxic”.

Q: Which results are given for CCOC(=O)[C@H](C)NP(=O)(OC[C@H]1O[C@@](C#N)(c2ccc3c(N)ncnn23)[C@](C)(F)[C@@H]1O)Oc1ccccc1 (some centres undefined)?
A: Drug metabolism [11]: 3.3 pmol; EC50 (Hepatitis C virus [3]; [29]): 3240 nM; Activity (Huh-7): Non-Toxic; Drug metabolism [12]: 5.8 pmol; Drug metabolism [13]: 1.6 pmol

Q: Which results are given for CCOC(=O)[C@H](C)N[P@@](=O)(O)OC[C@H]1O[C@@](C#N)(c2ccc3c(N)ncnn23)[C@](C)(O)[C@@H]1O?
A: Drug metabolism [14]: 83 pmol; Drug metabolism [15]: 26 pmol; Drug metabolism [16]: 117 pmol; EC50 (Hepatitis C virus [3]; [29]): 1450 nM; Activity (Huh-7): Non-Toxic

Q: What does the source list for CCOC(=O)[C@H](C)NP(=O)(OC[C@H]1O[C@@H](c2cnc3c(N)ncnn23)[C@](C)(F)[C@@H]1O)Oc1ccccc1 (some centres undefined)?
A: Drug metabolism [17]: 13 pmol; half-life at 2 µM ([1]; intestinal S9 fractions): 0.4 h; half-life at 2 µM [2]: > 13.2 h; Drug metabolism [18]: 2.4 pmol; EC50 (Hepatitis C virus [3]; [29]): 580 to 590 nM; EC50 (Hepatitis C virus [6]; Hepatitis C virus, genotype 4a, Huh-7): 100 nM; Activity (Huh-7): Non-Toxic; EC50 (Hepatitis C virus [7]; Hepatitis C virus, subtype 1a, Huh-7): 370 nM; hepatic extraction ratio at 2 µM [19]: 0.83; Drug metabolism [20]: 20.5 pmol; hepatic extraction ratio at 2 µM ([9]; liver S9 fractions, read-out: ERH): 0.76; half-life at 2 µM [21]: 7.57 h; half-life at 2 µM [22]: 2.23 h

Q: Which IC50 [23] does the source give for C[C@@]1(F)[C@H](O)[C@@H](COP(=O)(O)OP(=O)(O)OP(=O)(O)O)O[C@H]1c1cnc2c(N)ncnn12 here?
A: Its IC50 is 150 nM.

Q: What about the EC50 (Hepatitis C virus [3]; [29]) of the same compound?
A: Its EC50 is over 89000 nM.

Q: What about the Activity [24] of the same compound?
A: The Activity was 0.04%.

Q: What about the fold change (FC) [25] of the same compound?
A: The fold change (FC) was 5.9.

Q: What about the IC50 [26] of the same compound?
A: Its IC50 is over 200000 nM.

Q: What about the IC50 [27] of the same compound?
A: The IC50 was over 200000 nM.

Q: And the IC50 [28]?
A: The IC50 was over 200000 nM.

Q: What about the IC50 (DNA polymerase beta) of the same compound?
A: The IC50 was over 200000 nM.
